# Screening results (PubChem BioAssay)
# A selection: hits, their analogues and other compounds. The true share with any hit is near 1.5%.
# DAGLB inhibitor = blocks human DAGLB lipase activity. AID 504411. Q8NCG7. 340,000 tested, 0.059% active. inhibition, % at 5.17 µM. HEK293T DAGLB membrane lysate, EnzChek fluorogenic substrate; in the data active means inhibition above about 34%;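 further: 0% = enzyme with vehicle and 100% = wells lacking enzyme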
# mABHD4 FP = ABHD4 (mouse) inhibition, primary FP screen. Q8VD66. purified mABHD4, FP-Rh probe fluorescence polarization. inhibition, % at 8.92 µM. 370,000 tested, 0.54% active. AID 720543;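 active means inhibition exceeding the mean over every tested compound plus 3 SD, cut at about 30% in these data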;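 further: 0% = plate median of compound wells and 100% = S159A mutant with DMSO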
#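 Test system: mouse ABHD4 enzyme, wild type. Reagent: FP-Rh fluorescent activity-based probe, added after compound pre-incubation. Timing: pre-incubation 45 min, probe exposure 60 min, at 25 °C. Technique: FP readout, ex 525 nm / em 598 nm. Benchmarks: high control S159A mutant with DMSO, low control median of compound wells.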
# HTRA1 inh = HTRA1 (human) protease inhibition; inhibition, % at 5.96 µM; 340,000 tested, 0.5% active; AID 504803; Q92743; recombinant HTRA1, FP-rhodamine activity-based probe, fluorescence polarization; in the data active means inhibition above about 36%;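 further: 0% = enzyme with DMSO and 100% = wells lacking enzyme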
# TCR CD3 inh = blocks the human TCR-CD3 interaction | TAMRA-labeled TCR probe fluorescence, biochemical | inhibition, % at 9.4 µM | 360,000 tested, 0.37% active | AID 651800; in the data active means inhibition above about 19%;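 further: recombinant mutant TCR 2C K166C tagged with TAMRA read by polarization; 0% = receptor in buffer alone and 100% = receptor with positive control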
# SIAE primary = inhibitors of human sialic acid acetylesterase SIAE | Q9HAT2 | SIAE FP-Rh probe binding, fluorescence polarization | inhibition, % at 9.66 µM | 370,000 tested, 0.69% active;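 active means inhibition above a cutoff: mean of compounds within the control limits plus 3 SD of those, cut at about 17% in these data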;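 further: 0% = plate median of compound wells and 100% = probe without SIAE protein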
# HTRA1 conf = HTRA1 (human) inhibition, confirmation; shares compounds with HTRA1 inh; recombinant HTRA1, FP-rhodamine activity-based probe, fluorescence polarization; inhibition, % at 5.96 µM; 1,600 tested, 66% active;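 active means mean inhibition over three repeats above a set limit taken from the earlier primary screen, cut at about 37% in these data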;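 further: 0% = HTRA1 with DMSO and 100% = wells lacking HTRA1; inhibitors block probe binding so polarization drops and inhibition rises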
# Active calls of the source: *; . = no result shown.
SMILES,DAGLB inhibitor,mABHD4 FP,HTRA1 inh,TCR CD3 inh,SIAE primary,HTRA1 conf
Cc1cccc2sc(NNC(=O)c3ccc(S(=O)(=O)N4CCc5ccccc5C4)cc3)nc12,7.5,4.5,44.5*,4.8,12.6,33.4
C=CCN1CCc2c(cc(O)c(O)c2Br)[C@@H](c2ccccc2)C1,3.7,15.4,50.6*,5.7,-3.4,67.6*
CC(=O)Nc1ccc(C(=O)Nc2ccc(S(=O)(=O)N3CCCC3)cc2)cc1,-4.4,0.1,-6.2,-0.2,-4.4,.
Cc1ccc(C(c2cc(Cl)c3cccnc3c2O)N2CCN(C)CC2)cc1 (configuration not stated),-13.3,.,57.0*,.,.,69.6*
O=C(CNC(=O)c1ccccc1Br)N/N=C/c1ccccc1O,0.4,-4.5,-1.4,3.5,1.0,.
CN(C)c1ccc(C=c2c3ccccc3n3c2c2c([n+]3C)CCCC2)cc1,21.6,7.7,52.8*,-7.8,-3.6,54.8*
Nc1c(Cl)ncnc1N/N=C/c1ccc2ccccc2n1,6.2,27.3,79.4*,4.0,5.2,72.0*
O=S(=O)(c1cccnc1)N1CCn2cccc2C1c1ccccc1F (configuration not stated),0.6,2.8,77.2*,4.3,4.6,28.9
CCCCC(=O)Nc1ccc(N2CCCC2)cc1,8.7,4.7,44.2*,0.1,1.5,37.9*
COCc1[nH]nc2c1C(c1ccc(Br)cc1)N(Cc1ccccc1)C2=O (configuration not stated),.,-2.8,.,2.6,-1.2,.
CC(C)NC(=O)N(C)C[C@@H]1OCc2cn(nn2)CCCC(=O)N([C@@H](C)CO)C[C@H]1C,.,4.9,.,12.3,6.7,.
CCN(CC)CCCOc1nc(C)nc2c1oc1ccccc12,-0.2,0.5,4.2,-1.7,-3.3,.
COc1cc(/C=N/NC(=O)c2cc3ccccc3cc2O)ccc1OCCN1CCCCC1,1.1,28.6,48.2*,1.0,10.8,25.4
COc1cc(/C=C2\SC(=S)N(Nc3ccccc3)C2=O)ccc1O,5.2,-215.1,-185.2,-109.7,-207.1,.
COc1cc(O)c2c(=O)c3c(O)ccc(O)c3oc2c1,6.9,28.4,54.7*,5.8,4.0,0.3
c1ccc(CNc2ccc(N3CCOCC3)cc2)cc1,9.5,26.3,52.1*,1.3,14.4,16.8
Cc1cccc(NC(=O)CSc2nnc(-c3ccco3)c(-c3ccco3)n2)c1C,3.2,.,49.9*,.,.,13.8
COC(=O)[C@]12C[C@H](CC(=O)N3CCOCC3)C(=O)N(CCC3=CCCCC3)C1=C[C@H](COCc1ccccc1)O[C@@H]2C,.,1.8,.,3.6,3.8,.
O=C(NOCc1ccccc1)OCc1ccccc1,-11.7,-11.4,3.6,0.6,-6.3,.
C[C@H]1/C=C/CC(=O)N[C@@H](c2ccccc2)[C@@H](C)/C=C/CC(=O)N[C@H]1c1ccccc1,.,-3.2,.,.,1.8,.
COc1c(O)c(O)c2oc(-c3ccccc3)cc(=O)c2c1OC,24.2,8.4,46.0*,-1.6,1.1,60.5*
CCS(=O)(=O)Nc1ccc2c(c1)C(=O)N(C)[C@@H]1CC[C@H](CC(=O)OC)O[C@H]1CO2,.,2.9,.,.,-4.1,.
O=C1CCCC2=C1C(c1ccc(O)c(O)c1)Nc1ccc3ncccc3c12 (configuration not stated),1.7,9.9,40.4*,12.2,-9.7,67.2*
COC(=O)C[C@@H]1CC[C@H]2[C@@H](COc3ccc(NC(=O)Nc4cccc(F)c4)cc3C(=O)N2C)O1,.,3.5,.,.,-1.1,.
COc1c(Br)cc(/C=N/n2c(-c3ccccc3)n[nH]c2=S)c(O)c1Br,6.4,25.3,74.5*,9.7,6.7,30.5
O=C(C[n+]1ccc(CCSc2ccc(F)cc2)cc1)c1ccccc1,0.9,.,37.4*,.,.,59.9*
O=C(COC(=O)c1ccc([N+](=O)[O-])s1)Nc1ncc(C(F)(F)F)cc1Cl,5.2,3.1,37.7*,7.6,-1.2,63.1*
O=C(/C=C/c1ccccc1Cl)c1ccccc(=O)c1O,14.6,24.6,43.9*,7.5,9.1,46.2*
